The text below walks through data of ChEMBL document CHEMBL1146530, “Antihyperglycemic effect of puerarin in streptozotocin-induced diabetic rats” (2003).

Activity calls are given as the source filed them. No cut-off for these calls is given here.

Assay [1] addresses Solute carrier family 2, facilitated glucose transporter member 4 (Rattus norvegicus) (UniProt P19357). The assay can be described thus: Induction of GLUT4 protein level in STZ- induced diabetic Wistar rat soleus muscle at 15 mg/kg, iv tid every 8 hrs for 3 days by Western blot relative to beta-tubulin expression.
In assay [2] the test system is Rattus norvegicus. Nature of the assay: Antihyperglycemic effect in STZ- induced diabetic Wistar rat model assessed as decrease in plasma glucose level at 15 mg/kg, iv tid every 8 hrs for 3 days. Format: functional. An outline of the steps:
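STZ-diabetic rats were dosed at 15.0 mg/kg iv into the tail vein every 8 h (tid) for 3 days. Vehicle-treated diabetic and normal rats served as comparisons. Plasma glucose was measured in fasting animals after the final dose.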

The species entered for assay [3] is Rattus norvegicus. Nature of the assay: Antihyperglycemic activity against STZ- induced diabetic Wistar rat soleus muscle assessed as 2-[1-14C]-deoxy-D-glucose uptake after 30 mins. In kind it is functional, tissue-based. In short, it runs like this:
(§1)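 Soleus muscle strips ([…]) from rats made diabetic with STZ (60 mg/kg iv), used 2 weeks later. Strips were preincubated 30 min in KRBB (37 °C, pH 7.4, 1 mmol/L glucose, 1% fatty acid-free BSA, 5% CO2 in O2), then exposed to test agent 30 min. Next came 2-[1-14C]-deoxy-D-glucose (1 µCi/mL) for 5 min. Strips were dissolved in NaOH and counted by β-counting. Nonspecific uptake was defined with 20 µmol/L cytochalasin B and subtracted. Results are given as % of KRBB-only basal uptake. The 1 nmol/L insulin reference was run the same way.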

In assay [4] the test system is Rattus norvegicus. Nature of the assay: Antihyperglycemic effect in STZ- induced diabetic Wistar rat model assessed as reduction in plasma glucose level at 15 mg/kg, iv measured after 30 mins. In kind it is functional. Set-up: scale not given: the % may be the effect or the level left. In short, it runs like this:
(§2)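 Fasting STZ-diabetic rats (60 mg/kg iv, 2 weeks earlier; glucose ≥20 mmol/L) got a single tail-vein bolus (5.0-20.0 mg/kg in normal saline). Vehicle controls received the same volume. Tail-vein blood was drawn 30 min later under pentobarbital (30.0 mg/kg ip). Plasma glucose was measured by enzymatic kit at 37 °C for 10 min, run in duplicate. n = 8 per group; mean ± SEM.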

Assay [5] concerns Rattus norvegicus. Nature of the assay: Induction of GLUT4 mRNA level in STZ- induced diabetic Wistar rat soleus muscle at 15 mg/kg, iv tid every 8 hrs for 3 days by Northern blot relative to beta-actin expression. In kind it is functional. An outline of the steps:
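Rats received 15.0 mg/kg iv tid (every 8 h) for 3 days and were killed fasting. Soleus total RNA (20 µg) was denatured in formaldehyde/formamide at 55 °C and run on a 1.2% agarose/formaldehyde gel. Blots were probed with [α-32P]dCTP-labelled probe at 65 °C for 2 h and washed to 0.1× SSC/0.1% SDS at 40 °C. GLUT4 was normalized to β-actin; n = 4, mean ± SEM.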

In assay [6] the test system is Rattus norvegicus. The assay can be described thus: Antihyperglycemic effect in normal Wistar rat assessed as decrease in plasma glucose level at 15 mg/kg, iv measured after 5 mins of glucose challenge by intravenous glucose challenge test.
The nature of assay [7]: Antihyperglycemic activity against STZ- induced diabetic Wistar rat soleus muscle assessed as 2-[1-14C]-deoxy-D-glucose uptake at 0.01 umol/L after 30 mins relative to control. In kind it is functional. An outline of the steps:
as §1

Assay [8] is described as follows: Antihyperglycemic activity against STZ- induced diabetic Wistar rat soleus muscle assessed as 2-[1-14C]-deoxy-D-glucose uptake at 100 umol/L after 30 mins relative to control. Format: functional. In short, it runs like this: as §1
The subject of assay [9] is Rattus norvegicus. Nature of the assay: Antihyperglycemic effect in normal Wistar rat assessed as reduction in plasma glucose level at 15 mg/kg, iv measured after 30 mins by intravenous glucose challenge test.
In assay [10] the test system is Rattus norvegicus. The assay can be described thus: Induction of GLUT4 protein level in STZ- induced diabetic Wistar rat soleus muscle at 15 mg/kg, iv tid every 8 hrs for 3 days by Western blot relative to vehicle treated normal rat. In kind it is functional. An outline of the steps: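 Same 3-day tid 15.0 mg/kg iv regimen. Soleus homogenate (50 µg protein) was run on 10% SDS-PAGE and transferred to PVDF. Blots were probed overnight at 4 °C with mouse anti-rat GLUT4 (1:1000); β-tubulin (1:500) served as loading control. Detection was by peroxidase secondary and ECL, with densitometry at 45 kDa (GLUT4) and 50 kDa (β-tubulin). n = 4.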

In assay [11] the test system is Rattus norvegicus. Nature of the assay: Antihyperglycemic effect in normal Wistar rat assessed as decrease in plasma glucose level at 15 mg/kg, iv measured after 15 mins of glucose challenge by intravenous glucose challenge test.
The test system of assay [12] is Rattus norvegicus. Nature of the assay: Antihyperglycemic effect in iv dosed STZ- induced diabetic Wistar rat model assessed as reduction in plasma glucose level measured after 30 mins. In kind it is functional, organism-based. An outline of the steps: as §2
The subject of assay [13] is Rattus norvegicus. The assay can be described thus: Antihyperglycemic effect in STZ- induced diabetic Wistar rat model assessed as reduction in plasma glucose level at 20 mg/kg, iv measured after 30 mins. In kind it is functional, organism-based. Set-up: dose 20 mg/kg. An outline of the steps: as §2

In the case of `O=c1c(-c2ccc(O)cc2)coc2c([C@@H]3O[C@H](CO)[C@@H](O)[C@H](O)[C@H]3O)c(O)ccc12` [PUERARIN], the Activity was 0.88 a.u in [1]; 16.5 mmol/L in the assay on Rattus norvegicus [2]; “Dose-dependent effect” in the assay listed under Rattus norvegicus [3]; 33.5% in the assay with Rattus norvegicus [4]; 1.01 a.u with Rattus norvegicus [5]; 13.4 mmol/L with Rattus norvegicus [6]. The Activity in assay [7] was 108%; in [8], 145%; in the assay on Rattus norvegicus [9] it was 3.9 mmol/L; with Rattus norvegicus [10], 80%; in the assay with Rattus norvegicus [12] it was “Dose-dependent effect”. Further, the outcome with Rattus norvegicus [11] and in the assay with Rattus norvegicus [13] was Active.
